Source: the EternaBench riboswitch data

Tested on: MS2 coat protein
Assay: apparent Kd, MS2 coat protein; higher = weaker binding; RNA-MaP array; FMN 200 µM where present
Method in brief: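 Green signal from SNAP-549-labelled MS2 coat protein was normalised to red-channel RNA signal and to the median Fmax of control clusters. The protein was titrated from 0.7 or 1.5 nM, doubling to 3 µM, without and then with constant ligand, over designs transcribed by stalled E. coli RNA polymerase on Illumina sequencing-chip clusters, in 100 mM Tris-HCl pH 7.5, 80 mM KCl, 4 mM MgCl2, BSA, DTT, yeast tRNA and Tween-20. The apparent Kd is the median of filtered per-cluster binding-curve fits.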

[1] = designed as: OFF switch for flavin mononucleotide, no ligand
[2] = ligand present: flavin mononucleotide, designed as: OFF switch for flavin mononucleotide
[3] = designed as: ON switch for flavin mononucleotide, no ligand
[4] = ligand present: flavin mononucleotide, designed as: ON switch for flavin mononucleotide

Sequence | apparent Kd [1] [nM] | apparent Kd [2] [nM] | apparent Kd [3] [nM] | apparent Kd [4] [nM]
CUUUUUUUUGUGAGGAUAUACUGUUAUUAAAGUUAGUAGAAGGUACAUGAGGAUCACCCAUGUUAAUUACUUUA | 14.2 | 13.8 |  | 
AAUGAAUUCGAGAAGGGAGAUGUGGCACUUGUUUCGAAGUUGUGAUCACUCAGGAUAUCGAAACAUGAGGAUCACCCAUGUAAA |  |  | 273 | 17.5
GUCAUCUCAUGAGGAUAUGCUCGGGUUUCCCGAGCAGAAGGCAUGUCAUACAUGAGGAUCACCCAUGUUGACAUUAAGAUUGUA |  |  | 4.78 | 5.04
CGUCCGUGGGUAGUGAUCGUACAUGAGGAUCACCCAUGUGAGAAGGAUAUGCAUGCACGUGGACAGCAGAAGGUCUCACAACAA | 238 | 101 |  | 
CUCUUUGUUGAGGAUAUGCACCAGCUCACUGACGCAGAAGGCGACACAUGAGGAUCACCCAUGUCAGUUCGCGU | 17.4 | 21.5 |  | 
AUCAGCUCGUCAGGAUAUACGUCACUGCUUCGGCAGUGUGGUAAGAUCACAUGAGGAUCACCCAUGUAGAAGGGACGAGCUGAU | 38.4 | 754 |  | 
UGUUACUAGUAAGGAUAUACUUGCAAUUAGCUUGUAGAAGGUACAGUCUUUUGUAUAACAUGUUUACAUGAGGAUCACCCAUGU |  |  | 10.4 | 9.05
CAGAGGAUGUAAGGAUAUCGUCAGGAUAACUGACGAGAAGGUACAUGAGGAUCACCCAUGUAACUCUAAUAAUAAUAACCUCUG | 11.7 | 17.3 |  | 
GCUUUACUGGUCAGGAUAUACAUUUGCUACUCUUUGUAGAAGGGACAUGAGGAUCACCCAUGUACUUUACAUUC | 15.3 | 16.6 |  | 
GGGUACAUCGGAGGAUAUCAUGUAAAUACAUGAGGAUCACCCAUGUCGAUGGAGACAUCGGACAUUGAGAAGGCCGAUGUACCG |  |  | 29.2 | 5.79
GCAGCGCCUGACAUGAGGAUCACCCAUGUUCCAUUGUUGAGUCAGGAUAUAGUCUAGAAACUAGACUAGAAGGGAUAUGCUGCU |  |  | 70.2 | 50.8
UGCAUGGUAGGAUAUACGGAACAUUAGGGUUUGUUAUGUGGACAUGAGGAUCACCCAUGUAGAAGGGCCGUGCU | 45.9 | 72.3 |  | 
UUCAUGUGAGGAUAUAGUACUCCUUCUAUUAUUUUUGAGUAUUAGAAGGCACAUGAGGAUCACCCAUGUAGUAC | 28.1 | 46.9 |  | 
GGAUAGGACAGAGGAUAUACAGAUAGGAUCUACUAUCAAACAGUCCUUACAUGAGGAUCACCCAUGUAGAAGGCUGUCCUAUCG | 19.4 | 87.4 |  | 
UAAAUGUGAGGAUAUUCGAUUAACUCGGAGACGAGUUGAUCGGAGAAGGCACAUGAGGAUCACCCAUGUUCCUU | 24.8 | 232 |  | 
GUCAGCUCGUGAGGAUAUACAUGUGCUGGAAACAGCACUAUUAAGAUCACAUGAGGAUCACCCAUGUAGAAGGCACGAGCUGAU | 47.3 | 630 |  | 
GCACUUUUAUUUGAACCGUUUCGAACAUGAGGAUCACCCAUGUAGGAUAUGCUAAAAGUUGUGAUGCAGAAGGACAUUAAGUGC | 6.94 | 7.5 |  | 
ACAUGAGGAUCACCCAUGUAUACAUAGGAUAUUGGUGAUCAGGGAUGUUUUACAGGAUAUGUCUGCGAGAAGGAUGCAAGUAGU |  |  | 238 | 48.3
GGAUUUACUGAGGAUAUUGCAUUACCCGAUUGAUAAGAAGGCAGAACAUGAGGAUCACCCAUGUGGGUAGUCAA | 17.4 | 16.4 |  | 
GGUCGACAUGAGGAUCACCCAUGUCAGGAUAUCGUCACUGGAGCUGCGGCUCCAGUGACGAGAAGGGAUAUGAU | 41.3 | 37.4 |  | 
AGCUGUGGCCGAGGAUAUACAUUCCUAAUCCAUUGCAAAUAGCGAUGGACAUGAGGAUCACCCAUGUAGAAGGCGGUCUCAGCA | 561 | 163 |  | 
AGGAUGUUAGGAUAUCGAAGGUUGUGGCAGGCGGGAAUUUGCGAGAAGGAACAUGAGGAUCACCCAUGUGAAAU | 22.9 | 22.2 |  | 
AAAUAAAACGAUCGGCGAUCCAUACAUGAGGAUCACCCAUGUAGAAGGCACUCUACAAAGUAGAGUGAGGAUAUACGAGAUCGA | 7.13 | 95.5 |  | 
GAUAGGACAGAGAAGGACGUGGCUAGAGAUACUAGCAUAAAGGUCCAAACAUGAGGAUCACCCAUGUAGGAUAUCUGUCCUAUC | 6.59 | 8.89 |  | 
AGCAGACGAGGAUAUAGAUGGAAUGACAUGAGGAUCACCCAUGUGAUCGAUCUAUUGGGUUUAGAAGGUGUCUGCU | 15.2 | 15.4 |  | 
GCCAUCGCAUGAGGAUAUGCUCCGGUUUCCGGAGCAGAAGGUAUGUCAUAUGACAUGAGGAUCACCCAUGUAGUUAAGAUGGCA |  |  | 571 | 54.7
CGGCGGAAAGGAUAUGCAUUAAUAUCAAUAUGUGGGCCACGACAUGAGGAUCACCCAUGUAGAAGGUUCAGCCG | 21.8 | 16.8 |  | 
GGUACUCAAAGAGUACCAAGACGAACAUGAGGAUCACCCAUGUAGGAUAUGCUACUCAAAGAGUAGCAGAAGGACAUGUGCCUA | 17.1 | 107 |  | 

Sequence | apparent Kd [1] [nM] | apparent Kd [2] [nM] | apparent Kd [3] [nM] | apparent Kd [4] [nM]
CGGUGGUCAGGAUAUACGAACAUGUCGCCAGAUGUCAUGGUACAUGAGGAUCACCCAUGUAGAAGGGAGUAGGU | 181 | 171 |  | 
AAACACGGACAUGAGGAUCACCCAUGUGGCGAAAGCCUUGGGAGAAGGCCGUAUGCAAAGCAUACGGAGGAUAUCCAUACCGUG |  |  | 18.1 | 6.34
GUAGCAUACCGAGGAUAUUCUAACCGGAAACGGACAUGAGGAUCACCCAUGUGGCGAAAGCCUAGGGAGAAGGCGGAAUGCUAC |  |  | 10.5 | 11.6
AUCUUGUCAGGAUAUCUGACAAGUGACUUCGGUCACAGUUCAGAGAAGGUACAUGAGGAUCACCCAUGUAGAAC | 17.4 | 18.6 |  | 
UGAUAGGACAGAGGAUAUACCGAUAGGAUCUACUAUCGAAUAAUCCUCACAUGAGGAUCACCCAUGUAGAAGGCUGUCCUAUCU | 19.7 | 144 |  | 
AAAGCAACAUGAGGAUCACCCAUGUAGGAUAUCGCUAUUGUAAUCAUGAAACAUGAUUACAAUAGCGAGAAGGACAUAUGCGGG | 42.5 | 45.2 |  | 
UUUGUAAUGUCAGGAUAUAUUAUAAGUCAGACUGUAGAAGGGAUAAUUAUACUCAUGUACAUGAGGAUCACCCAUGUUAAAUAU |  |  | 97.1 | 53.2
GGGCCACAUGAGGAUCACCCAUGUAAACCCGUGCUCAGGGCACAGGAUAUGGGCCUGGAUGAGGCCCAGAAGGGUGGUCUGGCC |  |  | 40.1 | 16.3
UAAACGUUCUAGAAGGUGCUUUUGUUAAACAAGCAAGGAUAUAGACAUGAGGAUCACCCAUGUCUUUAAGACAUCGACAUACUU | 7.91 | 8.63 |  | 
AGGAGGUUAGGAUAUGCUGCUCGUCACUUGCGUGAUGAGUAGCAGAAGGAACAUGAGGAUCACCCAUGUAAAAA | 30.2 | 31.9 |  | 
GCCUCAUAGUAGAAGGGACUUCGGCUGUUAAGCAUCAUCUCCAUAUCACAUGAGGAUCACCCAUGUCAGGAUAUACUAAGAGGC | 6.95 | 14.4 |  | 
ACGUGUUAUACAGGAUAUGUUUAGGUACAAUCAUCCAGAUAUUAAUUUAUAACAGAAGGGUAAACAUGAGGAUCACCCAUGUCA | 18.4 | 15.1 |  | 
UGCCGGAGCAGAGGAUAUUACAUGAGGAUCACCCAUGUAUGAACCAAUAGCUGGAAACAGCAAUGUAAGAAGGCUGCUCCGACA | 13.4 | 144 |  | 
CUGACGUUUGAAGGAUAUGACAUGUUGAAGCGUAUUGACAGCCCUGCACAUGAGGAUCACCCAUGUCAGAAGGUCAACCGUUGA | 7.11 | 20.3 |  | 
CAGUCUACAGGAUAUACAUGAGGAUCACCCAUGUGUAUCAACCUUCUGUAAUCCUCAUGUAGAAGGGUAGACUG | 16.3 | 13.7 |  | 
UGUAUGGACAGAGGAUAUACAGAUAGGAUCUACUAUCAAACAUUCCUGACAUGAGGAUCACCCAUGUAGAAGGCUGUCCAUACU | 21.1 | 79.2 |  | 
UGGUACUAGGGAGGAUAUGGGAAGAUACAUGAGGAUCACCCAUGUUUAAGAAUGCCGAGAGGCUACUAGAAGGCCCUAGUACCU |  |  | 268 | 9.69
AUGCUCGUGUGAGGAUAUGCCGCCGUUUCGGCUGCAGAAGGUGCUACGUUACAUGAGGAUCACCCAUGUCUCUGUUGUUUCGUG |  |  | 24.4 | 25.5
GGCCCACAAGGAUAUACAUGAGGAUCACCCAUGUAAAUCUCAGGUAGUAUGUGGGUGUGUAGAAGGUGUUAGCC | 15.2 | 14.4 |  | 
UUGCAGUCAUCAGGAUAUAGUAUUACGGCCAUUUAUAUUUUCAUACAUGAGGAUCACCCAUGUCGCUAGAAGGGAUUAUCGAUU | 47.7 | 43 |  | 
CUCUGACAUGAGGAUCACCCAUGUGAGGAUAUGAUGCAGCAGUGGUCUACGCUGUGCAUCAGAAGGCACAUGUG | 101 | 33.4 |  | 
CCUAAGCGAAUCAAGAUGGAUAGAACAUGAGGAUCACCCAUGUAGGAUAUGCUACACAAAGUGUAGCAGAAGGACAAGCUUAGG | 25.9 | 40.5 |  | 
GAUCGUAUCCUAGGAUAUUCAUAAAACAUGAGGAUCACCCAUGUUAACUUGGGAGAAGGAGGAUACGAUCAACAGCGAAAGCUG |  |  | 7.35 | 5.09
AGUCGGAGCAGAGGAUAUUACAUGAGGAUCACCCAUGUAUAAAAUGGAAGCUGGAAACAGCAAUGUAAGAAGGCUGCUCCGACA | 64 | 296 |  | 
UCUUGUGUUGAGGAUAUGCGCCGGCUCGCUGGCGCAGAAGGCGGCACAUGAGGAUCACCCAUGUCAGUUCGCGA | 502 | 60.8 |  | 
GGAAUACAUGAGGAUCACCCAUGUAAGGAUAUGCUGAUUAACACGGAAUAAUUAUGCAGCAGAAGGUACAAAGG | 113 | 91.1 |  | 
UAUGUAUUCGUAGGAUAUCCGUUGAAACCGUGUGGAGAAGGACGAACAUGAGGAUCACCCAUGUAUCAUGGUGUAGACAAUUUU | 75.3 | 288 |  | 
